“Also recorded” adds a separate entry of the source.
Target: CK2α catalytic subunit (Homo sapiens, UniProt P68400)
Assay: In vitro phosphorylation assay of CK2α with peptide substrate RRRADDSDDDDD
Type: biochemical
Conditions: substrate RRRADDSDDDDD
In short: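 Activity is expressed as % of no-peptide control, as the mean of at least three independent experiments. Full-length murine NBD1ΔF508 (389–673) tests were run at 350 μM ATP.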

Chain of CK2α catalytic subunit (P68400 whole entry): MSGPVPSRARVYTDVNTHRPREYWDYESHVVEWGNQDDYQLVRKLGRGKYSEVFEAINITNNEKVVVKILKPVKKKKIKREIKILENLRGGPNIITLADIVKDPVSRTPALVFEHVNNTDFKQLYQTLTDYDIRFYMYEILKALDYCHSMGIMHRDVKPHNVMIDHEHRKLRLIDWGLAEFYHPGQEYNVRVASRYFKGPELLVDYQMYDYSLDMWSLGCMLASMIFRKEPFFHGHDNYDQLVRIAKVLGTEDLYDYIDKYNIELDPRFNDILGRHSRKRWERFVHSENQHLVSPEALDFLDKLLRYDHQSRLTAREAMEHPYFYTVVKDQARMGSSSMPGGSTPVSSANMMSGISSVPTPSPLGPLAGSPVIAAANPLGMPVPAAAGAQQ

Substance | inhibitory efficacy on CK2α (in words) (compared with the parent peptide) | onset of stimulation of CK2α catalytic activity (β-peptide alone) [µM]
CFTRΔI507 peptide: CFTR(500–518) peptide with Ile^507 deleted (GTIKENIFGVSYDEYRYR) | loss in inhibitory efficacy; also recorded: unable to exert the same efficacy of the CFTRΔF508 peptide | –
β-peptide: peptide reproducing the C-terminal segment of the CK2 β-subunit encompassing residues 182–203 (QFVPRLYGFKIHPMAYQLQLQA; UniProt P67870 182-203, looked up, fragment) [reference compound] | – | 50

Source: article PMC3026963 (The Biochemical journal, 2010)
